Test results as given in ChEMBL document CHEMBL5653631, “A Potent and Selective ULK1 Inhibitor Suppresses Autophagy and Sensitizes Cancer Cells to Nutrient Stress” (iScience, 2018).
pIC50: −log10 of the molar value.

Legend:
[1] = molecular target: Protein kinase C theta type (Homo sapiens) (UniProt Q04759); experiment: Inhibition of human recombinant PKCt at 500 nM in presence of ATP by radiometric assay relative to control
[2] = molecular target: T1, Serine/threonine-protein kinase ULK1 (Homo sapiens) (UniProt O75385); experiment: Inhibition of ULK1 phosphorylation at Ser15 residue in HEK293 cells incubated for 1 hr by chemiluminescence based immunoblotting analysis; type: cell-based; conditions: HEK293T, dose <= 20.0 µM
T1 sequence (whole entry): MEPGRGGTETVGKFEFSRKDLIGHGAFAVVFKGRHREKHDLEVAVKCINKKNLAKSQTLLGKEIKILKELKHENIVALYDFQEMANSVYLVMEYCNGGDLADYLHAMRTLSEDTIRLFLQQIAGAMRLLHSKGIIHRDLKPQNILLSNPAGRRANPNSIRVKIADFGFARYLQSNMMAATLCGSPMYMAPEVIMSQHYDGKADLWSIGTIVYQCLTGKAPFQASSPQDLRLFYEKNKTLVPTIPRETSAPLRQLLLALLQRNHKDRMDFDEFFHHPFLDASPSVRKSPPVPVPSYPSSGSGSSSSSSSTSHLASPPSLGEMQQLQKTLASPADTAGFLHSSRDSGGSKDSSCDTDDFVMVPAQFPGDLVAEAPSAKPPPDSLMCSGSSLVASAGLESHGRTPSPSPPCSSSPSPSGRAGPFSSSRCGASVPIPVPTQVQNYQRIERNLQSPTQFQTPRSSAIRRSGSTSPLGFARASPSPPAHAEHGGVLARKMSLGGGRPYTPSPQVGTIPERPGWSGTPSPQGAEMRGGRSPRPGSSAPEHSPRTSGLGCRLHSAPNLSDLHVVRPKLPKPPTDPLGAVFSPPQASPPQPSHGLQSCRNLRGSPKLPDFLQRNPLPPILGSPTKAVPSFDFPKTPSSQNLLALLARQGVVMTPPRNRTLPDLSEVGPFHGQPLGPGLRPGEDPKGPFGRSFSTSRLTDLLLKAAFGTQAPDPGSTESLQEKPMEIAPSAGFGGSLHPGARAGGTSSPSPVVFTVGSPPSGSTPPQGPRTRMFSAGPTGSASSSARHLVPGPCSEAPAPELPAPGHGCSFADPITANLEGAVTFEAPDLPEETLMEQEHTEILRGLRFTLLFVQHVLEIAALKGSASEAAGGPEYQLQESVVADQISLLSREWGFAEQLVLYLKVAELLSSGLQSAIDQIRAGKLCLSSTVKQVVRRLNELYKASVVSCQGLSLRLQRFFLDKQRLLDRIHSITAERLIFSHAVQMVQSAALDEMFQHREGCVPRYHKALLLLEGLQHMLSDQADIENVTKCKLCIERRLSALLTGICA

[3] = molecular target: T2, Serine/threonine-protein kinase ULK2 (Homo sapiens, UniProt Q8IYT8); experiment: Inhibition of human ULK2
T2 sequence (Q8IYT8 whole entry): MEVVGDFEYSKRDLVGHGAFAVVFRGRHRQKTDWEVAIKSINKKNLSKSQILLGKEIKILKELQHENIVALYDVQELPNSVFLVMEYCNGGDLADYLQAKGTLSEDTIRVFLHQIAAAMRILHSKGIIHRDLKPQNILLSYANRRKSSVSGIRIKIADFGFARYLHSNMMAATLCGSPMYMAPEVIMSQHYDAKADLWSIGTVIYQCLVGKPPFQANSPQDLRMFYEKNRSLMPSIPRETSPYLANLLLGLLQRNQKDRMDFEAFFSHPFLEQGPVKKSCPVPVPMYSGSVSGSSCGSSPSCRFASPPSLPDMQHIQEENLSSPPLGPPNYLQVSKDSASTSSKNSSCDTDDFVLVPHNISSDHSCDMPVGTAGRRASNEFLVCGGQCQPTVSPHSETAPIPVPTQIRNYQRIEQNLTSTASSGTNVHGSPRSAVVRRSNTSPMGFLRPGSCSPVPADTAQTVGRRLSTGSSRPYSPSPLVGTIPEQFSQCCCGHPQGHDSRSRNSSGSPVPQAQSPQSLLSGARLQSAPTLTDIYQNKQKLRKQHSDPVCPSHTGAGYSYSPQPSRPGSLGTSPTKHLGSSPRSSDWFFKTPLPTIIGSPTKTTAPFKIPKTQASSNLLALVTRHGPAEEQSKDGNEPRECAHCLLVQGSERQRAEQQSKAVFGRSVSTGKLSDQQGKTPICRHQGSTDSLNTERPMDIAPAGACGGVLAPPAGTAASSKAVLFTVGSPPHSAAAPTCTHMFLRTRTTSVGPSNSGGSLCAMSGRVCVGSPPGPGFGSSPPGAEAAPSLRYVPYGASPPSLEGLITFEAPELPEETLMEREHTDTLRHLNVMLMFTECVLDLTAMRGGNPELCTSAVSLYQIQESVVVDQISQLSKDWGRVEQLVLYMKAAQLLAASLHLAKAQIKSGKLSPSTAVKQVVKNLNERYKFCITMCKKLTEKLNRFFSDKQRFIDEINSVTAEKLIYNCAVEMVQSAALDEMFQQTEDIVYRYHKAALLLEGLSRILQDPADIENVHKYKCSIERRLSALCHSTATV

[4] = molecular target: Ribosomal protein S6 kinase alpha-5 (Homo sapiens) (UniProt O75582); experiment: Inhibition of human recombinant MSK1 at 40 nM in presence of ATP by radiometric assay relative to control
Sequence of Ribosomal protein S6 kinase alpha-5 (Homo sapiens) (O75582 whole entry, looked up): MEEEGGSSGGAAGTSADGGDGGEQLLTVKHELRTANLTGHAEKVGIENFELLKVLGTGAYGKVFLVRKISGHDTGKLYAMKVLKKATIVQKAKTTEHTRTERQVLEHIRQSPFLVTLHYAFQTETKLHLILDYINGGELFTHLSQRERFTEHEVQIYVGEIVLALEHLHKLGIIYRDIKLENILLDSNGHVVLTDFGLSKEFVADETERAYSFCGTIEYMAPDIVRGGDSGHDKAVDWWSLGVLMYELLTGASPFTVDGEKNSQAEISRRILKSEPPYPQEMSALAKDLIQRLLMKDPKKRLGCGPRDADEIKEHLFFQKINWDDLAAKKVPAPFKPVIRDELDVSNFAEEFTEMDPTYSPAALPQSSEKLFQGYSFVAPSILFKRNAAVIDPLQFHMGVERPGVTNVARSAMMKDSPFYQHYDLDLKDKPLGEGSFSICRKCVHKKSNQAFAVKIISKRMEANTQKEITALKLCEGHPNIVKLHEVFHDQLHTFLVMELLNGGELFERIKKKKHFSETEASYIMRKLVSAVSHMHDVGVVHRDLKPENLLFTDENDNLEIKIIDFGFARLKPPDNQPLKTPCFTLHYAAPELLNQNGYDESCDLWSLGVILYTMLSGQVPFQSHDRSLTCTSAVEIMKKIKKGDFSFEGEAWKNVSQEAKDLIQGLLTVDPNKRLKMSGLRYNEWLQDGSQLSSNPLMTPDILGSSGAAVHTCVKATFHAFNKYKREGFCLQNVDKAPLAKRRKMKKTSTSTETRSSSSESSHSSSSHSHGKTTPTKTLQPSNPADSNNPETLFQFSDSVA

[5] = molecular target: Serine/threonine-protein kinase pim-2 (Homo sapiens) (UniProt Q9P1W9); experiment: Inhibition of human recombinant PIM2 at 40 nM related to control ULK1
Sequence of Serine/threonine-protein kinase pim-2 (Homo sapiens) (Q9P1W9 whole entry, looked up): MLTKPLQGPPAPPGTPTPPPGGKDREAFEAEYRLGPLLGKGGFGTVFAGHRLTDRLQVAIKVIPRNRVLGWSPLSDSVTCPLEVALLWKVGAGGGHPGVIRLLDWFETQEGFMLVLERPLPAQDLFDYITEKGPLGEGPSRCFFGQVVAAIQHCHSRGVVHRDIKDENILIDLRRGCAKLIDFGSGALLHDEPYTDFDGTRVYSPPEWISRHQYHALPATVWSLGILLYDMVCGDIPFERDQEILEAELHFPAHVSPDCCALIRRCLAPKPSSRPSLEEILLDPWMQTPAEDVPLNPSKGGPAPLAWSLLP

[6] = molecular target: Cyclin-dependent kinase 5 (Homo sapiens) (UniProt Q00535); experiment: Inhibition of human recombinant CDK5 at 40 nM in presence of ATP by radiometric assay relative to control
Sequence of Cyclin-dependent kinase 5 (Homo sapiens) (Q00535 whole entry, looked up): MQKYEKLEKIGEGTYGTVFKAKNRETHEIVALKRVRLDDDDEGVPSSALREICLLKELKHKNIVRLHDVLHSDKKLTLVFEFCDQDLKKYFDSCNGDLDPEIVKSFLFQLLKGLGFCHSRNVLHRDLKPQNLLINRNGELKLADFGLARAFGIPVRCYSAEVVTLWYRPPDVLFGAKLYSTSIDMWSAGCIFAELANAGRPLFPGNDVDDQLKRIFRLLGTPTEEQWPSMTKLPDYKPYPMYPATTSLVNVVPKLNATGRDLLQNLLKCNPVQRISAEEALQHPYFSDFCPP

[7] = molecular target: 5'-AMP-activated protein kinase catalytic subunit alpha-2 (Homo sapiens) (UniProt P54646); experiment: Inhibition of human recombinant AMPKa2 at 15 nM in presence of ATP by radiometric assay relative to control
Sequence of 5'-AMP-activated protein kinase catalytic subunit alpha-2 (Homo sapiens) (P54646 whole entry, looked up): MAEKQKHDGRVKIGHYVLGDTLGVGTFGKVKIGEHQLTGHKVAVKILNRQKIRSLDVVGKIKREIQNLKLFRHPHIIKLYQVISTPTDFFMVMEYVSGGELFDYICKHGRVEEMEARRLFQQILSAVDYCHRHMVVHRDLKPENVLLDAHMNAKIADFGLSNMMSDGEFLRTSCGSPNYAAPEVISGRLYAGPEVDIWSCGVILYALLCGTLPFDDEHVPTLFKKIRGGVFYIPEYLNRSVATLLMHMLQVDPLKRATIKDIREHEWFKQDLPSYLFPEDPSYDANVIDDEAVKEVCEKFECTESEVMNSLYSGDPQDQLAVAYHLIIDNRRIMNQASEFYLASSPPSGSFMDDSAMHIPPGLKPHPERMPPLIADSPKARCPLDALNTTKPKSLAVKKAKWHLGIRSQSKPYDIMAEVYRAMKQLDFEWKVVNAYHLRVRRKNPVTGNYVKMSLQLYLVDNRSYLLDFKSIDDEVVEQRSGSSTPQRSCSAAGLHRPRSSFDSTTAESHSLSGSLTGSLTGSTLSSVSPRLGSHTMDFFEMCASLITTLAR
Summary of the method: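 Panel of 327 recombinant human kinases, each assayed in vitro by radiometric activity assay in duplicate at a single inhibitor concentration per compound, chosen with reference to its ULK1 inhibition. Activity remaining was expressed as percent of vehicle control, and percent inhibition was calculated as 100 minus percent activity remaining.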

[8] = molecular target: Protein kinase C beta type (Homo sapiens) (UniProt P05771); experiment: Inhibition of human recombinant PKCb at 15 nM in presence of ATP by radiometric assay relative to control
Sequence of Protein kinase C beta type (Homo sapiens) (P05771 2-671 limits assumed): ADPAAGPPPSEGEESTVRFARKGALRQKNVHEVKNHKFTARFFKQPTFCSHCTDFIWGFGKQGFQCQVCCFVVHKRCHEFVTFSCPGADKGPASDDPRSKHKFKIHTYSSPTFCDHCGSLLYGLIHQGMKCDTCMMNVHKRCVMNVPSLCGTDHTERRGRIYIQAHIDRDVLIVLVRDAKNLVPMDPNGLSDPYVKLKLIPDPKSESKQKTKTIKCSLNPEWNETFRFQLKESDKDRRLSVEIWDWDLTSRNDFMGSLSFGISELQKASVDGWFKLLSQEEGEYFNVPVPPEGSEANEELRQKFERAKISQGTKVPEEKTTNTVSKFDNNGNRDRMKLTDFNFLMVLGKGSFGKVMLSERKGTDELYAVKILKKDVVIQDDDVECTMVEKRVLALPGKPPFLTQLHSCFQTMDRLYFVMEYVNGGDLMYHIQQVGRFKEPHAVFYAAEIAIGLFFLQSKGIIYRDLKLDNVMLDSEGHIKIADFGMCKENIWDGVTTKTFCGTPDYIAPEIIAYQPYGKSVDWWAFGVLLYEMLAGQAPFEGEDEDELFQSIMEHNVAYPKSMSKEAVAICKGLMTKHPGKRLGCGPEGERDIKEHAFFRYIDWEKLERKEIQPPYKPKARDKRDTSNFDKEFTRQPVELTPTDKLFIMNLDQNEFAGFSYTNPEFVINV

Sequence of Protein kinase C theta type (Homo sapiens) (Q04759 whole entry, looked up): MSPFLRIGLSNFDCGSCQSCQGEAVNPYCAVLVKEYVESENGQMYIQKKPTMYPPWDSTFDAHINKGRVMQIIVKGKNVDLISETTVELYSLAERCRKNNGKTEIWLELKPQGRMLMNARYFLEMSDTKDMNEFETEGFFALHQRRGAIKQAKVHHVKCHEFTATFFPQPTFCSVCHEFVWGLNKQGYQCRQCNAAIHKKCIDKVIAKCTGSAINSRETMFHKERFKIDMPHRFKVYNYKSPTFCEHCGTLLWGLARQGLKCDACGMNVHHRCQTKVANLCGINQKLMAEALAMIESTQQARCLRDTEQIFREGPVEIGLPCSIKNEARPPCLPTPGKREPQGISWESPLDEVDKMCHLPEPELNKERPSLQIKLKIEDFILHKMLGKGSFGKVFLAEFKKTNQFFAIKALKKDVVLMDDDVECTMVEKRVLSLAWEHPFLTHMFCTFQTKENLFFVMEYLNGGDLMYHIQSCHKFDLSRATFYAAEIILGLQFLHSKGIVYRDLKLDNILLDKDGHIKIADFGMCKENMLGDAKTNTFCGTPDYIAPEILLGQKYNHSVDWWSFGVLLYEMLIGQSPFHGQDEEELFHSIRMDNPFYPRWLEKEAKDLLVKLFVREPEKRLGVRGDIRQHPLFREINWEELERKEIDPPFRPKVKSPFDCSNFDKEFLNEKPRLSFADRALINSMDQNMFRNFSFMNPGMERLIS

| inhibition [1] | inhibition [2] | pIC50 [3] | inhibition [4] | fold change (FC) [5] | inhibition [6] | inhibition [7] | inhibition [8] | Compound |
| --- | --- | --- | --- | --- | --- | --- | --- | --- |
| 0% | Dose-Dependent Effect | 6.67 |  |  |  |  |  | CNC(=O)c1ccccc1Oc1nc(Nc2cc(OC)c(OC)c(OC)c2)ncc1Br |
|  | Dose-Dependent Effect | 7.52 | 0% | 0.04 | 47% |  |  | O=C(N[C@@H](C1CC1)C(F)(F)F)c1cc(-c2cnn3cc(-c4ccc(F)cc4)cnc23)cs1 |
|  | Dose-Dependent Effect | 8.59 |  |  |  | 83% | 0% | CC(C)[C@H](NC(=O)c1cc(-c2cnn3cc(-c4ccc(OCCN5CCCCC5)cc4)cnc23)cs1)C(F)(F)F |
